Results published in ChEMBL document CHEMBL1136952, “Inhibition of staphyloxanthin virulence factor biosynthesis in Staphylococcus aureus: in vitro, in vivo, and crystallographic results” (J Med Chem, 2009).

Legend:
MCF7 = assay: Cytotoxicity against human MCF7 cells after 4 days by MTT assay; format: cell-based; details: MCF7, 96 h
Procedure, shortened: (§1)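 Cell lines from the National Cancer Institute, grown in RPMI-1640 with 10% FBS and 2 mM L-glutamine at 37 °C, 5% CO2. Seeded 5000 cells/well with compound half-log serially diluted (0.316 mM to 0.1 pM). Incubated 4 days. Viability read by MTT. IC50 from dose-response fit of OD data.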

Staphylococcus aureus = assay: Inhibition of staphyloxanthin biosynthesis in Staphylococcus aureus isolate Pig1 after 72 hrs by spectrophotometry; format: functional, organism-based; details: isolate Pig1, PIG1, 72 h
Procedure, shortened: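 Bacteria were grown in Todd-Hewitt broth with compound for 72 h, in duplicate. Cells were then centrifuged and washed twice in PBS. Pigment was extracted with MeOH and read by OD at 450 nm. IC50 came from a dose-response fit of the OD data.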

Squalene synthase = target: T1, Squalene synthase (Homo sapiens, UniProt P37268); assay: Inhibition of human recombinant squalene synthase expressed in Escherichia coli cells assessed as conversion of [3H]FPP to squalene by liquid scintillation
T1 sequence (P37268 whole entry): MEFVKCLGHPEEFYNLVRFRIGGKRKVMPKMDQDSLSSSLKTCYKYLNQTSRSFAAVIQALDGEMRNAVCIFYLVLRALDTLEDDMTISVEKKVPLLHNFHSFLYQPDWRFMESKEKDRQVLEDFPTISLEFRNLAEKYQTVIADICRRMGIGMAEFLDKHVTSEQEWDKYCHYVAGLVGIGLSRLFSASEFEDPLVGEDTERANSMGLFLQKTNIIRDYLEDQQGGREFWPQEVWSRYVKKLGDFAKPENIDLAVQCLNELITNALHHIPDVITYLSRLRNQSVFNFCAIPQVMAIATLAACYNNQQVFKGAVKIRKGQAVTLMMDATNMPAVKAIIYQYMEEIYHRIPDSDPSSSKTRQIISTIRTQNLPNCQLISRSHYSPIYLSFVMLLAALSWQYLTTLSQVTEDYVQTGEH

NCI-H460 = assay: Cytotoxicity against human NCI-H460 cells after 4 days by MTT assay; format: cell-based; details: NCI-H460, 96 h; procedure, shortened: as §1
SF-268 = assay: Cytotoxicity against human SF268 cells after 4 days by MTT assay; format: cell-based; details: SF-268, 96 h; procedure, shortened: as §1
[1] = target: T2, 4,4'-diapophytoene synthase (Staphylococcus aureus, UniProt A9JQL9); assay: Inhibition of Staphylococcus aureus histidine tagged dehydrosqualene synthase expressed in Escherichia coli BL21 (DE3) cells by continuous spectrophotometric assay
T2 sequence (A9JQL9 whole entry): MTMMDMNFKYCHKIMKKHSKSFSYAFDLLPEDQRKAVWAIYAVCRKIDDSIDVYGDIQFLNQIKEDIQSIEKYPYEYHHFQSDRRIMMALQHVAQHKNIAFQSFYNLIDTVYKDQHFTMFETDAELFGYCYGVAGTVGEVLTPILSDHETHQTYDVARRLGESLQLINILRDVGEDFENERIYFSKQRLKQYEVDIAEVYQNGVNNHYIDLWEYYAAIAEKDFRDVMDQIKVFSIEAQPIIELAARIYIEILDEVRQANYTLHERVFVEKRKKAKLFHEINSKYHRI
Procedure, shortened: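 His-tagged CrtM purified on Ni-NTA. Compounds were preincubated with 2 μg enzyme for 30 min at 20 °C. Phosphate release was followed continuously by a coupled spectrophotometric assay. IC50 came from a dose-response fit, and Ki was derived from IC50, substrate concentration and the CrtM kinetic constant.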

In the case of `CC(C)(C(=O)NCCCc1cccc(Oc2ccccc2)c1)P(=O)(O)O`, the IC50 (MCF7) is reported as > 300 µM, the IC50 (Staphylococcus aureus) is reported as > 500 µM and the IC50 (Squalene synthase) is reported as 0.52 µM. The IC50 (NCI-H460) was > 300 µM, the IC50 (SF-268) was > 300 µM and the Ki [1] was 0.96 µM.

`O=C(CCCCc1cccc(Oc2ccccc2)c1)CP(=O)(O)O` was tested, and the IC50 (MCF7) was 135 µM, the IC50 (Staphylococcus aureus) was 28 µM and the IC50 (Squalene synthase) was 20 µM. For the same molecule, the IC50 (NCI-H460) was 191 µM and the Ki [1] was > 7 µM.

`O=C(CP(=O)(O)O)NCCCc1cccc(Oc2ccc(Cl)c(Cl)c2)c1` was tested, and the IC50 (MCF7) was > 300 µM, the IC50 (Staphylococcus aureus) was 0.04 µM and the IC50 (Squalene synthase) was 0.74 µM. For the same molecule, the IC50 (NCI-H460) was > 300 µM, the IC50 (SF-268) was > 300 µM and the Ki [1] was 0.03 µM.

`O=C(CP(=O)([O-])[O-])NCCCc1cccc(Oc2ccccc2)c1.[K+].[K+]` was tested, and the IC50 (MCF7) was > 300 µM, the IC50 (Staphylococcus aureus) was 0.008 µM and the IC50 (Squalene synthase) was 0.53 µM. The IC50 (NCI-H460) was > 300 µM and the IC50 (SF-268) was > 300 µM.

With `O=C(NO)C(CCCc1cccc(Oc2ccccc2)c1)P(=O)(O)O` (stereo not drawn) the IC50 (MCF7) was > 300 µM, the IC50 (Staphylococcus aureus) was 4.2 µM and the IC50 (Squalene synthase) was 0.3 µM. The IC50 (NCI-H460) was > 300 µM, the IC50 (SF-268) was > 300 µM and the Ki [1] was 4.1 µM.

For `O=C(CP(=O)(O)O)NCCCCc1cccc(Oc2ccccc2)c1`, the IC50 (MCF7) was > 300 µM, the IC50 (Staphylococcus aureus) was 35 µM and the IC50 (Squalene synthase) was > 30 µM. The IC50 (NCI-H460) was > 300 µM, the IC50 (SF-268) was > 300 µM and the Ki [1] was 5.3 µM.

In the case of `O=C(CP(=O)(O)O)OCCCc1cccc(Oc2ccccc2)c1`, the IC50 (MCF7) is reported as 69 µM, the IC50 (Staphylococcus aureus) is reported as > 500 µM and the IC50 (Squalene synthase) is reported as > 30 µM. For the same molecule, the IC50 (NCI-H460) was 86 µM and the Ki [1] was 5.7 µM.

With `O=C(CS(=O)(=O)O)NCCCc1cccc(Oc2ccccc2)c1` the IC50 (MCF7) was > 300 µM, the IC50 (Staphylococcus aureus) was 15 µM and the IC50 (Squalene synthase) was > 30 µM. The IC50 (NCI-H460) was > 300 µM, the IC50 (SF-268) was > 300 µM and the Ki [1] was 0.81 µM.

In the case of `O=C(CP(=O)(O)O)N(O)CCCc1cccc(Oc2ccc(Cl)c(Cl)c2)c1`, the IC50 (MCF7) is reported as > 300 µM, the IC50 (Staphylococcus aureus) is reported as 0.042 µM and the IC50 (Squalene synthase) is reported as 1.6 µM. For the same molecule, the IC50 (NCI-H460) was > 300 µM, the IC50 (SF-268) was > 300 µM and the Ki [1] was 0.32 µM.

With `O=C(CP(=O)(O)O)N(O)CCCc1cccc(Oc2ccccc2)c1` the IC50 (MCF7) was > 300 µM, the IC50 (Staphylococcus aureus) was 0.11 µM and the IC50 (Squalene synthase) was 30 µM. For the same molecule, the IC50 (NCI-H460) was > 300 µM, the IC50 (SF-268) was > 300 µM and the Ki [1] was 0.32 µM.

In the case of `CN(CCCc1cccc(Oc2ccccc2)c1)C(=O)CP(=O)(O)O`, the IC50 (MCF7) is reported as > 300 µM, the IC50 (Staphylococcus aureus) is reported as 8.6 µM and the IC50 (Squalene synthase) is reported as 1 µM. For the same molecule, the IC50 (NCI-H460) was > 300 µM, the IC50 (SF-268) was > 300 µM and the Ki [1] was 0.91 µM.

In the case of `O=C(CP(=O)(O)O)NCCCc1cccc(Oc2ccc(Cl)cc2)c1`, the IC50 (MCF7) is reported as > 300 µM, the IC50 (Staphylococcus aureus) is reported as 0.028 µM and the IC50 (Squalene synthase) is reported as 1.1 µM. The IC50 (NCI-H460) was > 300 µM, the IC50 (SF-268) was > 300 µM and the Ki [1] was 0.07 µM.

With `O=C(CP(=O)(O)O)NCCCc1ccc(-c2ccccc2)cc1` the IC50 (MCF7) was > 300 µM, the IC50 (Staphylococcus aureus) was 5 µM and the IC50 (Squalene synthase) was > 30 µM. For the same molecule, the IC50 (NCI-H460) was > 300 µM, the IC50 (SF-268) was > 300 µM and the Ki [1] was 0.81 µM.

In the case of `O=P(O)(O)CS(=O)(=O)NCCCc1cccc(Oc2ccccc2)c1`, the IC50 (MCF7) is reported as > 300 µM, the IC50 (Staphylococcus aureus) is reported as > 500 µM and the IC50 (Squalene synthase) is reported as > 30 µM. The IC50 (NCI-H460) was > 300 µM, the IC50 (SF-268) was > 300 µM and the Ki [1] was > 7 µM.

For `O=C(O)CC(=O)NCCCc1cccc(Oc2ccccc2)c1`, the IC50 (MCF7) was 283 µM, the IC50 (Staphylococcus aureus) was 200 µM and the IC50 (Squalene synthase) was > 30 µM. For the same molecule, the IC50 (NCI-H460) was 306 µM, the IC50 (SF-268) was 306 µM and the Ki [1] was > 7 µM.

With `O=C(CP(=O)(O)O)NCCc1cccc(Oc2ccccc2)c1` the IC50 (MCF7) was > 300 µM, the IC50 (Staphylococcus aureus) was 3 µM and the IC50 (Squalene synthase) was 6.2 µM. For the same molecule, the IC50 (NCI-H460) was > 300 µM, the IC50 (SF-268) was > 300 µM and the Ki [1] was 1.5 µM.

For `Cc1ccc(-c2ccc(CCCN(O)C(=O)CP(=O)(O)O)cc2)cc1`, the IC50 (MCF7) was 266 µM, the IC50 (Staphylococcus aureus) was 4.1 µM and the IC50 (Squalene synthase) was > 30 µM. For the same molecule, the IC50 (NCI-H460) was 284 µM and the Ki [1] was > 7 µM.
